Experimental data from ChEMBL document CHEMBL4257551, “Glycyrrhizic acid from licorice down-regulates inflammatory responses via blocking MAPK and PI3K/Akt-dependent NF-κB signalling pathways in TPA-induced skin inflammation” (2018).
Activity calls are given as the source filed them. The rule behind the calls is not given here.

Legend:
Mus musculus [1] = assay: Antiinflammatory activity against TPA-induced ear edema in BALB/c mouse assessed as decrease in ear punches at 50 mM administered topically for 15 mins prior to TPA challenge and measured after 6 hrs relative to control; type: functional; set-up: scale not given: the % may be the effect or the level left
How it was run: (§1)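 Female BALB/c mice, 4–5 weeks old, n = 3 per group. Both ears received 30 μL of test solution in DMSO:methylene chloride (20:80) at 50, 100, 150 or 200 mM. Topical TPA (30 μL, 25 μg mL⁻¹) followed 15 min later. Mice were killed at 6 h, and two 6 mm punches per animal were weighed. Controls had vehicle then acetone. Mean ± SD of six experiments in triplicate.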

Mus musculus [2] = assay: Antiinflammatory activity against TPA-induced ear edema in BALB/c mouse assessed as decrease in ear punches at 100 mM administered topically for 15 mins prior to TPA challenge and measured after 6 hrs relative to control; type: functional; set-up: scale not given: the % may be the effect or the level left; how it was run: as §1
Mus musculus [3] = assay: Antiinflammatory activity against TPA-induced ear edema in BALB/c mouse assessed as decrease in ear punches at 150 mM administered topically for 15 mins prior to TPA challenge and measured after 6 hrs relative to control; type: functional; set-up: scale not given: the % may be the effect or the level left; how it was run: as §1
Mus musculus [4] = assay: Antiinflammatory activity against TPA-induced ear edema in BALB/c mouse assessed as decrease in ear punches at 200 mM administered topically for 15 mins prior to TPA challenge and measured after 6 hrs relative to control; type: functional; set-up: scale not given: the % may be the effect or the level left; how it was run: as §1
Mus musculus [5] = assay: Antiinflammatory activity against TPA-induced ear edema in BALB/c mouse assessed as decrease in ear punches administered topically for 15 mins prior to TPA challenge and measured after 6 hrs; type: functional, organism-based; how it was run: as §1
Mus musculus [6] = assay: Antiinflammatory activity against TPA-induced ear edema in BALB/c mouse assessed as weight of ear punches at 200 mM administered topically for 15 mins prior to TPA challenge and measured after 3 hrs (reference value: 8.3 +/- 0.1 mg); type: functional
Mus musculus [7] = assay: Antiinflammatory activity against TPA-induced ear edema in BALB/c mouse assessed as weight of ear punches at 200 mM administered topically for 15 mins prior to TPA challenge and measured after 12 hrs (reference value: 12.4 +/- 0.1 mg); type: functional
Mus musculus [8] = assay: Antiinflammatory activity against TPA-induced ear edema in BALB/c mouse assessed as weight of ear punches at 200 mM administered topically for 15 mins prior to TPA challenge and measured after 24 hrs (reference value: 12.1 +/- 0.2 mg); type: functional
Mus musculus [9] = assay: Antiinflammatory activity against TPA-induced ear edema in BALB/c mouse assessed as weight of ear punches at 200 mM administered topically for 15 mins prior to TPA challenge and measured after 48 hrs (reference value: 11.4 +/- 0.3 mg); type: functional
Mus musculus [10] = assay: Antiinflammatory activity against TPA-induced ear edema in BALB/c mouse assessed as weight of ear punches at 200 mM, po administered 15 mins prior to TPA challenge and measured after 3 hrs (reference value: 8.3 +/- 0.1 mg); type: functional
Mus musculus [11] = assay: Antiinflammatory activity against TPA-induced ear edema in BALB/c mouse assessed as weight of ear punches at 200 mM, po administered 15 mins prior to TPA challenge and measured after 6 hrs (reference value: 12.5 +/- 0.3 mg); type: functional
Mus musculus [12] = assay: Antiinflammatory activity against TPA-induced ear edema in BALB/c mouse assessed as weight of ear punches at 200 mM, po administered 15 mins prior to TPA challenge and measured after 12 hrs (reference value: 12.4 +/- 0.1 mg); type: functional
Mus musculus [13] = assay: Antiinflammatory activity against TPA-induced ear edema in BALB/c mouse assessed as weight of ear punches at 200 mM, ip administered 15 mins prior to TPA challenge and measured after 3 hrs (reference value: 8.3 +/- 0.1 mg); type: functional
Mus musculus [14] = assay: Antiinflammatory activity against TPA-induced ear edema in BALB/c mouse assessed as weight of ear punches at 200 mM, ip administered 15 mins prior to TPA challenge and measured after 6 hrs (reference value: 12.5 +/- 0.3 mg); type: functional
Mus musculus [15] = assay: Antiinflammatory activity against TPA-induced ear edema in BALB/c mouse assessed as weight of ear punches at 200 mM, ip administered 15 mins prior to TPA challenge and measured after 12 hrs (reference value: 12.4 +/- 0.1 mg); type: functional
Mus musculus [16] = assay: Antiinflammatory activity against TPA-induced ear edema in BALB/c mouse assessed as weight of ear punches at 200 mM, ip administered 15 mins prior to TPA challenge and measured after 24 hrs (reference value: 12.1 +/- 0.2 mg); type: functional
Mus musculus [17] = assay: Antiinflammatory activity against TPA-induced ear edema in BALB/c mouse assessed as weight of ear punches at 200 mM, ip administered 15 mins prior to TPA challenge and measured after 48 hrs (reference value: 11.4 +/- 0.3 mg); type: functional
Mus musculus [18] = assay: Antiinflammatory activity against TPA-induced ear edema in BALB/c mouse assessed as decrease in weight of ear punches at 5 mg administered topically for 15 mins prior to TPA challenge and measured after 3 hrs relative to control; type: functional; set-up: scale not given: the % may be the effect or the level left
Mus musculus [19] = assay: Antiinflammatory activity against TPA-induced ear edema in BALB/c mouse assessed as decrease in weight of ear punches at 5 mg administered topically for 15 mins prior to TPA challenge and measured after 6 hrs relative to control; type: functional; set-up: scale not given: the % may be the effect or the level left
Mus musculus [20] = assay: Antiinflammatory activity against TPA-induced ear edema in BALB/c mouse assessed as decrease in weight of ear punches at 5 mg administered topically for 15 mins prior to TPA challenge and measured after 12 hrs relative to control; type: functional; set-up: scale not given: the % may be the effect or the level left
Mus musculus [21] = assay: Antiinflammatory activity against TPA-induced ear edema in BALB/c mouse assessed as decrease in weight of ear punches at 5 mg administered topically for 15 mins prior to TPA challenge and measured after 24 hrs relative to control; type: functional; set-up: scale not given: the % may be the effect or the level left
Mus musculus [22] = assay: Antiinflammatory activity against TPA-induced ear edema in BALB/c mouse assessed as decrease in weight of ear punches at 5 mg administered topically for 15 mins prior to TPA challenge and measured after 48 hrs relative to control; type: functional; set-up: scale not given: the % may be the effect or the level left
Mus musculus [23] = assay: Antiinflammatory activity against TPA-induced ear edema in BALB/c mouse assessed as decrease in weight of ear punches at 200 mM, po administered 15 mins prior to TPA challenge and measured after 24 hrs relative to control; type: functional; set-up: scale not given: the % may be the effect or the level left
Mus musculus [24] = assay: Antiinflammatory activity against TPA-induced ear edema in BALB/c mouse assessed as decrease in weight of ear punches at 200 mM, po administered 15 mins prior to TPA challenge and measured after 48 hrs relative to control; type: functional; set-up: scale not given: the % may be the effect or the level left
Mus musculus [25] = assay: Antiinflammatory activity against TPA-induced ear edema in BALB/c mouse assessed as decrease in leucocyte infiltration in edema administered topically for 15 mins prior to TPA challenge and measured after 6 hrs by hematoxylin/eosin staining-based microscopic method; type: functional, organism-based
How it was run: (§2)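 Female BALB/c mice were pretreated topically at 50–200 mM, then given TPA. Ears were taken at 6 h, fixed in 4% PFA, decalcified in EDTA, paraffin-embedded and sectioned at 4 μm for H&E. Epidermal hyperplasia and dermal leukocyte infiltration were scored in at least five regions at 200×. ANOVA with Dunnett's test.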

Mus musculus [26] = assay: Antiinflammatory activity against TPA-induced ear edema in BALB/c mouse assessed as decrease in epidermal hyperplasia in edema administered topically for 15 mins prior to TPA challenge and measured after 6 hrs by hematoxylin/eosin staining-based microscopic method; type: functional, organism-based; how it was run: as §2
Mus musculus [27] = assay: Antiinflammatory activity against TPA-induced ear edema in BALB/c mouse assessed as decrease in 18F-FDG uptake in ears administered topically for 15 mins prior to TPA challenge and measured after 24 hrs by microPET-CT imaging method; type: functional, organism-based
How it was run: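 CT-guided regions of interest were drawn over the ears, and uptake was expressed as SUVmax and SUVmean. Dosing was 200 mM in DMSO:methylene chloride (20:80) on the ears before topical TPA.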

Mus musculus [28] = assay: Antiinflammatory activity against TPA-induced ear edema in BALB/c mouse assessed as decrease in iNOS expression in edema administered topically for 15 mins prior to TPA challenge by immunohistochemical method; type: functional, organism-based
Mus musculus [29] = assay: Antiinflammatory activity against TPA-induced ear edema in BALB/c mouse assessed as decrease in COX2 expression in edema administered topically for 15 mins prior to TPA challenge by immunohistochemical method; type: functional, organism-based
Mus musculus [30] = assay: Antiinflammatory activity against TPA-induced ear edema in BALB/c mouse assessed as decrease in IkappaBalpha degradation in edema administered topically for 15 mins prior to TPA challenge by immunohistochemical method; type: functional, organism-based
Mus musculus [31] = assay: Antiinflammatory activity against TPA-induced ear edema in BALB/c mouse assessed as decrease in IkappaBalpha phosphorylation in edema administered topically for 15 mins prior to TPA challenge by immunohistochemical method; type: functional, organism-based
Mus musculus [32] = assay: Antiinflammatory activity against TPA-induced ear edema in BALB/c mouse assessed as decrease in p65 phosphorylation in edema administered topically for 15 mins prior to TPA challenge by immunohistochemical method; type: functional, organism-based
Mus musculus [33] = assay: Antiinflammatory activity against TPA-induced ear edema in BALB/c mouse assessed as decrease in p38 phosphorylation in edema administered topically for 15 mins prior to TPA challenge by immunohistochemical method; type: functional, organism-based
Mus musculus [34] = assay: Antiinflammatory activity against TPA-induced ear edema in BALB/c mouse assessed as decrease in ERK1/2 phosphorylation in edema administered topically for 15 mins prior to TPA challenge by immunohistochemical method; type: functional, organism-based
Mus musculus [35] = assay: Antiinflammatory activity against TPA-induced ear edema in BALB/c mouse assessed as decrease in Akt expression in edema at 50 to 200 mM administered topically for 15 mins prior to TPA challenge by immunohistochemical method; type: functional, organism-based
Mus musculus [36] = assay: Antiinflammatory activity against TPA-induced ear edema in BALB/c mouse assessed as decrease in PI3K p85 expression in edema at 50 to 200 mM administered topically for 15 mins prior to TPA challenge by immunohistochemical method; type: functional, organism-based
Mus musculus [37] = assay: Antiinflammatory activity against TPA-induced ear edema in BALB/c mouse assessed as decrease in Akt phosphorylation in edema administered topically for 15 mins prior to TPA challenge by immunohistochemical method; type: functional, organism-based
Mus musculus [38] = assay: Antiinflammatory activity against TPA-induced ear edema in BALB/c mouse assessed as decrease in PI3K p85 phosphorylation in edema administered topically for 15 mins prior to TPA challenge by immunohistochemical method; type: functional, organism-based

CC1(C)[C@@H](O[C@H]2O[C@H](C(=O)O)[C@@H](O)[C@H](O)[C@H]2O[C@@H]2O[C@H](C(=O)O)[C@@H](O)[C@H](O)[C@H]2O)CC[C@]2(C)[C@H]3C(=O)C=C4[C@@H]5C[C@@](C)(C(=O)O)CC[C@]5(C)CC[C@@]4(C)[C@]3(C)CC[C@@H]12 [GLYCYRRHIZIN] was tested, and the Activity (Mus musculus [1]) was 31.5%, the Activity (Mus musculus [2]) was 60.3% and the Activity (Mus musculus [3]) was 63%. The Activity (Mus musculus [4]) was 87.7%, the Activity (Mus musculus [5]) was “Dose-dependent effect” and the Activity (Mus musculus [6]) was 5.6 mg. The Activity (Mus musculus [7]) was 6.1 mg, the Activity (Mus musculus [8]) was 5.9 mg and the Activity (Mus musculus [9]) was 5.9 mg. It also gave an Activity (Mus musculus [10]) of 8 mg, an Activity (Mus musculus [11]) of 12.3 mg and an Activity (Mus musculus [12]) of 12.1 mg. It also gave an Activity (Mus musculus [13]) of 7.8 mg, an Activity (Mus musculus [14]) of 14.6 mg and an Activity (Mus musculus [15]) of 14.1 mg. The Activity (Mus musculus [16]) was 13.5 mg, the Activity (Mus musculus [17]) was 13.1 mg and the Activity (Mus musculus [18]) was 87.1%. The Activity (Mus musculus [19]) was 87.7%, the Activity (Mus musculus [20]) was 87.5% and the Activity (Mus musculus [21]) was 89.9%. The Activity (Mus musculus [22]) was 88.7%, the Activity (Mus musculus [23]) was 66.7% and the Activity (Mus musculus [24]) was 64.5%. The Activity (Mus musculus [25]) was “Dose-dependent effect”, the Activity (Mus musculus [26]) was “Dose-dependent effect” and the Activity (Mus musculus [27]) was “Active”. For the same compound, the Activity (Mus musculus [28]) was “Dose-dependent effect”, the Activity (Mus musculus [29]) was “Dose-dependent effect” and the Activity (Mus musculus [30]) was “Dose-dependent effect”. For the same compound, the Activity (Mus musculus [31]) was “Dose-dependent effect”, the Activity (Mus musculus [32]) was “Dose-dependent effect” and the Activity (Mus musculus [33]) was “Dose-dependent effect”. For the same compound, the Activity (Mus musculus [34]) was “Dose-dependent effect”, the Activity (Mus musculus [35]) was “Active” and the Activity (Mus musculus [36]) was “Active”. The Activity (Mus musculus [37]) was “Dose-dependent effect” and the Activity (Mus musculus [38]) was “Dose-dependent effect”.
